Screens deposited in PubChem by Johns Hopkins Ion Channel Center.
KCNK9 inh: human KCNK9 channel inhibition | Q9NPC2 | HEK293 KCNK9, FluxOR thallium flux fluorescence; stronger effect = lower value | B-score at 10 µM | actives 1.2% (n = 310,000);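 active = ratio B-score over 3 SD below the library mean, with starting fluorescence within 5 SD of its mean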;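 also: negative B-score means less thallium flux so channel inhibition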
hERG rescue: hERG (human) protection from proarrhythmic block | Q12809 | CHO-hERG, FluxOR thallium flux, dofetilide IC70 present | activation (rescue from dofetilide block), less the hit threshold, % at 10 µM | actives 0.51% (n = 310,000) | AID 1511;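 active = activation above the mean of controls blocked by dofetilide plus 5 SD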;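 also: thallium influx through hERG after potassium depolarization seen as dye fluorescence rise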
KCNQ1 act: potentiators or activators of human KCNQ1 potassium channel; actives 0.35% (n = 310,000); CHO-K1 KCNQ1, thallium flux FluxOR fluorescence; stronger effect = higher value; P51787; B-score at 10 µM; AID 2648;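 active = fluorescence ratio B-score, a plate-corrected score, at least three library SD, with initial intensity B-score within 5 SD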
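Assay system: stable KCNQ1 CHO-K1 line; medium: assay buffer, equal DMSO in all wells; timing: 90 min dye loading and 20 min compound exposure, both at room temperature; technique: kinetic FluxOR thallium fluorescence, 10-s 1-Hz baseline, 110-s post-stimulus read; read-out basis: B score of baseline-normalized fluorescence ratio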
KCNQ1 block: inhibitors of human KCNQ1 potassium channel; B-score at 10 µM; CHO-K1 KCNQ1, FluxOR thallium flux fluorescence; stronger effect = higher value; actives 1.3% (n = 310,000);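 active = compounds whose thallium flux B-score, printed positive for inhibition, exceeds three library SD while starting fluorescence stays within three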;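 also: channel opened by potassium depolarization with thallium stimulus after 20 min compound exposure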
KCNK3 block: human KCNK3 channel inhibition, primary screen; CHO-KCNK3 thallium flux, FluxOR fluorescence; stronger effect = lower value; B-score at 10 µM; actives 0.84% (n = 340,000);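 active = B-score under library mean minus 4 SD, starting fluorescence ratio at most library mean plus 5 SD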;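 also: more negative B-score means stronger inhibition of thallium flux through KCNK3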
Target sequence (O14649 whole entry, looked up): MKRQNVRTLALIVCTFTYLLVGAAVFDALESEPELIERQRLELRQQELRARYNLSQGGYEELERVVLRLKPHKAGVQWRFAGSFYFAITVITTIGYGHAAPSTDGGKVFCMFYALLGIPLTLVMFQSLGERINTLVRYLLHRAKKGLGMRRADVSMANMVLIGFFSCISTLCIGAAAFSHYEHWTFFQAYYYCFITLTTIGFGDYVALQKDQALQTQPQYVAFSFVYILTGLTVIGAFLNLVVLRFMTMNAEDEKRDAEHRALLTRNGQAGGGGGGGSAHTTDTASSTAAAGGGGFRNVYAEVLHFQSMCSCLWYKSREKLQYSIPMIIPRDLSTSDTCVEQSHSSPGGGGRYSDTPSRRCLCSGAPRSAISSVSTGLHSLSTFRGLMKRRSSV
Kir21 inh: Kir2.1 (mouse) channel inhibition. B-score at 10 µM. HEK293-Kir2.1, FluxOR thallium flux fluorescence; stronger effect = lower value. AID 1672. P35561. actives 0.85% (n = 310,000);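 active = fluorescence ratio B-score at or below minus 3 SD of library scores, with starting-brightness B-score within 2 SD, cut at about -4.2 in these data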;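 also: channel flux triggered by added potassium and thallium sulfate stimulus; B-score of peak minus minimum fluorescence over baseline after thallium stimulus; more negative B-score means stronger Kir2.1 block with less thallium influx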
KCNK9 inh conf: human KCNK9 inhibitor confirmation; HEK293 KCNK9 cells, FluxOR thallium flux fluorescence; inhibition, % at 10 µM; shares compounds with KCNK9 inh; AID 492992; actives 43% (n = 4,900);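 active = thallium signal inhibited by more than 5 SD of the compound-free buffer control wells, on both duplicate plates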;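 also: 0% = assay buffer control wells without compound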
Kir2-1 spec: tests whether KCNK9 modulators also affect mouse Kir2.1; AID 492993; shares compounds with KCNK9 inh; actives 4% (n = 4,900); Kir2.1 cells, FluxOR thallium flux fluorescence; inhibition, % at 10 µM;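 active = thallium signal drop more than 5 SD beyond the mean of the no-compound control wells, seen in both duplicate plates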;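 also: signal is fluorescence rise after thallium addition divided by baseline fluorescence; plate controls were assay buffer only for no effect and full block by chlorpromazine control for full effect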
HEK293 Tl ctr: second counter-screen for KCNK9 modulators: effect in non-induced cells. shares compounds with KCNK9 inh. non-induced KCNK9-HEK293, FluxOR thallium flux. inhibition, % at 10 µM. actives 40% (n = 4,900);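 active = thallium signal drop beyond 5 SD of the untreated control mean, on both duplicate plates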;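 also: plate controls were buffer only IC0 wells for no effect and SID17386958 at its maximal inhibitory level for full effect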
Numbers without * were called inactive; i = inactive; · = no result given. Hits are enriched below; roughly 3.7% of the tested compounds scored in any of these assays.

SMILES	KCNK9 inh	hERG rescue	KCNQ1 act	KCNQ1 block	KCNK3 block	Kir21 inh	KCNK9 inh conf	Kir2-1 spec	HEK293 Tl ctr
O=C(Nc1cccc(Cl)c1N1CCCC1)c1ccc([N+](=O)[O-])o1	-10*	-5.4	i	i	i	0.81	34.0%*	i	28.5%*
COc1ccc(NC(=O)CSc2nnc(C)s2)cc1S(=O)(=O)N1CCOCC1	·	·	·	·	i	·	·	·	·
CCNC(=O)C(=O)Nc1ccc2c(c1)N(S(=O)(=O)c1cccs1)CCC2	i	-15.3	i	i	i	0.52	·	·	·
Cc1cc(C(=O)CCC(=O)N2CCN(c3ccccc3F)CC2)c(C)s1	i	-25.5	i	i	i	0.42	i	i	i
CCOC(=O)N1CCN(C(=O)CCNS(=O)(=O)c2ccc3c(c2)c(=O)n(C)c(=O)n3C)CC1	i	-6.5	i	i	i	-0.06	·	·	·
O=S1(=O)CCO[C@H]2Cc3ccccc3[C@H]2N1Cc1ccc(F)cc1	i	-11.9	i	i	i	-2.74	·	·	·
COC(CNC(=O)c1cc(C)nn1-c1ccccc1)OC	i	-7.9	i	i	i	0.5	·	·	·
COc1ccc(OC)c(NC(=O)c2ccc(-c3cccs3)cc2)c1	-13.2*	-5.1	i	i	i	0.48	66.0%*	i	35.0%*
O=C(Nc1ccc(-c2cn3c(n2)SCC3)cc1)c1ccc2c(c1)OCO2	i	-14.8	i	i	i	0.02	·	·	·
CC(C)N(C(=S)NC1CCCCC1)c1ccccc1	i	-20.8	i	i	·	-2.61	·	·	·
Cc1ccc([N+](=O)[O-])cc1NC(=O)CN(C(=O)c1ccccc1Cl)C1CCCCC1	-9.56*	-6.5	i	i	i	0.17	50.0%*	i	i
COc1ccc(CC(=O)NCc2n[nH]c(=S)n2-c2ccccc2OC)cc1	i	-15.2	i	i	i	-1.34	·	·	·
Cc1cc(Oc2nc3c(C)cccn3c(=O)c2/C=C(\C#N)S(=O)(=O)c2ccc(Cl)cc2)ccc1Cl	i	-8.1	i	i	i	0.29	·	·	·
COc1ccccc1OCC(=O)n1cc(C(=O)c2cc(Cl)cc(Cl)c2O)cn1	i	-4.8	i	i	i	0.31	·	·	·
O=C(COC(=O)c1ccccc1C(=O)c1ccccc1)Nc1ccc(SC(F)F)cc1	-11.7*	-10.5	i	i	i	0.28	i	i	31.5%*
Cc1ccc2c(CN(C)Cc3ccc(Cl)cc3Cl)cc(=O)oc2c1	i	-9.9	i	i	i	0.1	·	·	·
CCOc1ccc(CCNC(=O)c2cc(-c3ccccc3)c(N3CCOCC3)s2)cc1	i	-5.0	i	i	i	-1.11	·	·	·
O=C(Nc1cc2c3c(c1)C1CCCC1CN3CC1CCCC21)c1ccccc1 (stereo not drawn)	-11.8*	-10.0	i	9*	i	1.2	i	i	i
C#CCSc1nc(-c2ccccc2)cc(C(F)(F)F)c1C#N	-13.9*	-9.2	i	i	i	0.34	37.0%*	i	26.5%*
CCN(CC)C(=O)N1c2ccccc2C=Cc2ccccc21	-8.21*	-9.7	i	i	i	-0.74	42.0%*	i	29.5%*
CCOC(=O)Cn1c(=NC(=O)CSC(C)=O)sc2ccccc21	-8.17*	-12.2	i	i	i	-0.93	48.5%*	i	40.0%*
O=C(NCCC(=O)N1CCN(C(=O)c2ccco2)CC1)c1ccccc1Cl	·	·	·	·	i	·	·	·	·
CCCN(CC(=O)Nc1ccc(C)cc1Br)CC(=O)Nc1ccc(F)c(F)c1F	-9.94*	-8.4	i	i	i	-0.46	64.0%*	i	39.0%*
O=[N+]([O-])c1ccc(N2CCN(C(=S)c3cccc([N+](=O)[O-])c3)CC2)cc1	i	-16.7	i	i	i	0.84	·	·	·
CCCCN1CC[C@H]2C=CC[C@@H](C(=O)Nc3ccc(Cl)cc3Cl)[C@H]2C1=O	i	-10.9	i	i	i	0.38	i	i	i
SMILES	KCNK9 inh	hERG rescue	KCNQ1 act	KCNQ1 block	KCNK3 block	Kir21 inh	KCNK9 inh conf	Kir2-1 spec	HEK293 Tl ctr
COc1ccc(S(=O)(=O)Nc2c(NC3CCCCC3)c3ccccc3oc2=O)cc1OC	i	-2.9	i	i	i	1.22	·	·	·
Cc1c(C(N)=O)c(-c2ccccc2)nn1-c1ccccc1	i	-7.2	i	i	i	2.12	·	·	·
C=CCn1c(NS(=O)(=O)c2ccccc2)c(S(=O)(=O)c2ccc(C)cc2)c2nc3ccccc3nc21	i	-6.2	i	i	i	-0.53	·	·	·
COc1ccccc1NC(=O)CN1CCN(CC(=O)Nc2ccccc2F)CC1	·	·	·	·	i	·	·	·	·
O=C(O)c1ccc(NC(=S)Nc2ccccc2)cc1	i	-3.1	i	i	i	1.07	·	·	·
CC1CCCC(C)N1CCCNC(=O)c1csc2c1CCCCC2 (stereo not drawn)	i	-6.6	i	i	i	-0.27	·	·	·
COC(=O)c1ccc(COc2ccc(/C=C(\C#N)c3nc4ccccc4[nH]3)cc2OC)o1	-8.37*	-8.0	i	i	i	1.11	40.5%*	i	33.5%*
Clc1cccc(COn2c(-c3ccc(Cl)cc3Cl)nc3ncccc32)c1	-8.81*	-10.7	i	i	i	-2.31	46.5%*	i	35.0%*
O=C(Nc1ccccc1Cc1ccccc1)c1oc2ccccc2c1COc1ccccc1	-8.74*	-4.5	i	i	i	2.71	51.0%*	i	31.0%*
Cc1cc(C(=O)NCC(C)(C)N2CCOCC2)c(C)o1	i	-15.8	i	i	i	0.03	·	·	·
CCOC(=O)c1[nH]c2ccc(Cl)cc2c1-c1ccccc1	i	-12.6	i	i	i	0.36	·	·	·
Cc1ccc(-c2csc3nc(SCC(=O)N(C)C)n(Cc4ccccc4)c(=O)c23)cc1	-9.51*	-13.5	i	i	i	0.51	49.5%*	i	28.0%*
N#CCCN(Cc1ccccc1)C(=S)NC(=O)c1ccccc1	i	-1.7	i	i	i	-0.03	·	·	·
Cc1ccc(-n2nc3c(=O)n(CCCC(=O)NCCc4ccccc4C)nc(C)c3c2C)cc1	i	-6.9	i	i	i	-0.85	·	·	·
